Experimental data taken from ChEMBL document CHEMBL4043097, “Synthesis and evaluation of hydroxychalcones as multifunctional non-purine xanthine oxidase inhibitors for the treatment of hyperuricemia” (Bioorg Med Chem Lett, 2017).

Experiments:
[1] = biological target: T1, Xanthine dehydrogenase/oxidase (Bos taurus, UniProt P80457); test: Inhibition of bovine milk xanthine oxidase pre-incubated for 30 mins followed by xanthine addition and measured every 30 secs for 5 mins by spectrophotometry
[2] = Antioxidant activity assessed as ABTS free radical scavenging activity by measuring trolox equivalents after 6 mins; type: functional
Outline: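 ABTS radical scavenging, expressed as trolox equivalent: (mmol trolox)/(mmol tested compound).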

[3] = Antioxidant activity assessed as DPPH free radical scavenging activity incubated for 30 mins at 2000 uM; type: functional
Outline: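 DPPH radical scavenging, given as percent inhibitory rate with test compound at 2000 µM.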

[4] = biological target: T1, Xanthine dehydrogenase/oxidase; test: Inhibition of bovine milk xanthine oxidase at 1000 uM pre-incubated for 30 mins followed by xanthine addition and measured every 30 secs for 5 mins by spectrophotometry; details: cattle
Outline: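 XO inhibition tested up to 1000 µM, the highest concentration tested; compounds precipitate above this. IC50 values from three experiments, reported as mean ± SEM.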

[5] = Antioxidant activity assessed as DPPH free radical scavenging activity incubated for 30 mins; type: functional
[6] = biological target: T1, Xanthine dehydrogenase/oxidase; test: Mixed type inhibition of bovine milk xanthine oxidase pre-incubated for 30 mins followed by xanthine addition and measured every 30 secs for 5 mins by spectrophotometry based L-B plot analysis; details: cattle
Outline: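 Inhibition type from Michaelis–Menten kinetics. Initial XO velocity measured at increasing xanthine concentrations with inhibitor at 0, 25, 50 and 100 µM. Activity read as change in absorbance at 295 nm per unit time; mode assigned from overlaid Lineweaver–Burk reciprocal plots.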

Mus musculus [7] = test: Anti-hyperuricemic activity in potassium oxonate-induced hyperuricemic Kun-Ming mouse assessed as serum uric acid level at 10 mg/kg/day, ig for 7 days and measured 1 hr post last dose (reference value: 5.89 +/- 0.36 mg/dl); type: functional
Mus musculus [8] = test: Anti-hyperuricemic activity in potassium oxonate-induced hyperuricemic Kun-Ming mouse assessed as serum uric acid level at 50 mg/kg/day, ig for 7 days and measured 1 hr post last dose (reference value: 5.89 +/- 0.36 mg/dl); type: functional
Mus musculus [9] = test: Anti-hyperuricemic activity in potassium oxonate-induced hyperuricemic Kun-Ming mouse assessed as xanthine oxidase activity per gram of protein at 10 mg/kg/day, ig for 7 days and measured 1 hr post last dose (reference value: 81.5 +/- 1.4 U/g protein); type: functional
Mus musculus [10] = test: Anti-hyperuricemic activity in potassium oxonate-induced hyperuricemic Kun-Ming mouse assessed as xanthine oxidase activity per gram of protein at 50 mg/kg/day, ig for 7 days and measured 1 hr post last dose (reference value: 81.5 +/- 1.4 U/g protein); type: functional
Mus musculus [11] = test: Anti-hyperuricemic activity in potassium oxonate-induced hyperuricemic Kun-Ming mouse assessed as reduction in serum uric acid level at 10 and 50 mg/kg/day, ig for 7 days and measured 1 hr post last dose; type: functional, organism-based
Mus musculus [12] = test: Toxicity in Kun-Ming mouse assessed as induction of mortality at 5000 mg/kg, ig measured continuously for first 4 hrs and intermittently for next 24 hrs; type: organism-based; details: in vivo, po
Outline: (§1)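 Mice received a single 5,000 mg/kg dose. They were watched continuously for the first 4 h and intermittently over the next 24 h for abnormal behaviour and mortality. Water intake, food intake and body weight were tracked over the experimental period. The protocol was adapted from an earlier reported acute toxicity study.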

Mus musculus [13] = test: Toxicity in Kun-Ming mouse assessed as effect on water consumption at 5000 mg/kg, ig measured continuously for first 4 hrs and intermittently for next 24 hrs; type: organism-based; details: in vivo, po; outline: as §1
Mus musculus [14] = test: Toxicity in Kun-Ming mouse assessed as effect on food consumption at 5000 mg/kg, ig measured continuously for first 4 hrs and intermittently for next 24 hrs; type: organism-based; details: in vivo, po; outline: as §1
Mus musculus [15] = test: Toxicity in Kun-Ming mouse assessed as induction of body weight reduction at 5000 mg/kg, ig measured continuously for first 4 hrs and intermittently for next 24 hrs; type: organism-based; details: in vivo, po; outline: as §1

T1 sequence (P80457 whole entry): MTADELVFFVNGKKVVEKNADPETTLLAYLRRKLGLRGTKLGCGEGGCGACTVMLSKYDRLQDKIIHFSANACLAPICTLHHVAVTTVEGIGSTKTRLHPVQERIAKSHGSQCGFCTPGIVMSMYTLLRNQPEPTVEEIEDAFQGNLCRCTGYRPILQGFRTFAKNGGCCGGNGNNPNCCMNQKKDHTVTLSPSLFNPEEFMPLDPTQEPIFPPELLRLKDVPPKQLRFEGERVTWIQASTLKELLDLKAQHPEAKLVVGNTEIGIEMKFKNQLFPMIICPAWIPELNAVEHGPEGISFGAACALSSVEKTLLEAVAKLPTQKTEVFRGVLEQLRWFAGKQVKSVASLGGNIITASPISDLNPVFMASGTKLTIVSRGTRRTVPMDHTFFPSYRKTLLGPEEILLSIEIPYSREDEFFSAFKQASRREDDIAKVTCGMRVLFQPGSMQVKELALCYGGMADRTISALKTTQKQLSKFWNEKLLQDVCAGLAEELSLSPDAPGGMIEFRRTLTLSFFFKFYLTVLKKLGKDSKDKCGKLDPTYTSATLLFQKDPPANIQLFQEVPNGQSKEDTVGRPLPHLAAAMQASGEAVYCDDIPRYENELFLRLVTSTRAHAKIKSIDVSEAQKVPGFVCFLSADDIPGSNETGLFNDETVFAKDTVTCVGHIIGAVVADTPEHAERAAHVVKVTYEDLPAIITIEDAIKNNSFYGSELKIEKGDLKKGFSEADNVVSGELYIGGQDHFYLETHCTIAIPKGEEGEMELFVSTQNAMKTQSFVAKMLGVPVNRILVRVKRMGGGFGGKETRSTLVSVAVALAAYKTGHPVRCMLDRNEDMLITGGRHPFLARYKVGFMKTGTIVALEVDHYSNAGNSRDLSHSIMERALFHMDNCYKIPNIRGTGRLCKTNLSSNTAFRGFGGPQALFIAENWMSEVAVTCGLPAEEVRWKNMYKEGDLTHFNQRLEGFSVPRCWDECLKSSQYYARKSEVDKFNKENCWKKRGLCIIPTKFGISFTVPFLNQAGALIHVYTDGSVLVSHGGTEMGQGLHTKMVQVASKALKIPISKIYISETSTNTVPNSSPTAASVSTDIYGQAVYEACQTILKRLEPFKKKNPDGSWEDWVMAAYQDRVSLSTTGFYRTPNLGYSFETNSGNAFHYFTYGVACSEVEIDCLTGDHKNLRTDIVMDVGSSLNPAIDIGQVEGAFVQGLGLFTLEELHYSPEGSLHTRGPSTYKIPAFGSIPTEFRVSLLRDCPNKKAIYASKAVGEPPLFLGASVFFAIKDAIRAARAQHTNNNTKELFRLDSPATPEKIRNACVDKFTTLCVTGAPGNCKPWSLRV

SMILES	IC50 [1] [µM]	Activity (mmolequiv/mmol) [2]	inhibition [3] [%]	other results
O=C(/C=C/c1ccc(O)cc1)c1ccccc1O	79.4	0.24	23.1	–
O=C(/C=C/c1ccc(O)cc1O)c1ccccc1	–	< 0.1	10.8	inhibition (INH) [4]: Not Active
O=C(/C=C/c1ccccc1O)c1ccccc1	145	< 0.1	10.8	–
O=C(/C=C/c1ccccc1O)c1ccccc1O	87.4	0.17	28	–
O=C(/C=C/c1ccccc1)c1ccccc1O [2'-HYDROXYCHALCONE]	71.3	< 0.1	13.5	–
O=C(/C=C/c1ccccc1)c1ccc(O)cc1O [2',4'-DIHYDROXYCHALCONE]	107	0.38	–	IC50 [5]: 197 µM
O=C(/C=C/c1cccc(O)c1)c1cccc(O)c1	88.3	0.18	24.3	–
O=C(/C=C/c1ccc(O)cc1)c1cccc(O)c1	133	0.16	19.7	–
O=C(/C=C/c1cccc(O)c1)c1ccccc1O	91.8	0.93	–	IC50 [5]: 108 µM
O=C(/C=C/c1cccc(O)c1)c1ccccc1 [3-HYDROXY CHALCONE]	228	< 0.1	11.3	–
O=C(/C=C/c1ccccc1O)c1ccc(O)cc1O	56.8	0.87	–	inhibition (INH) [6]: Active; IC50 [5]: 128 µM; Activity (Mus musculus [7]): 5.21 mg/dL; Activity (Mus musculus [8]): 4.5 mg/dL; Activity (Mus musculus [9]): 73.2 U/g protein; Activity (Mus musculus [10]): 64.1 U/g protein; Activity (Mus musculus [11]): Dose-dependent effect; Activity (Mus musculus [12]): Non-Toxic; Activity (Mus musculus [13]): Non-Toxic; Activity (Mus musculus [14]): Non-Toxic; Activity (Mus musculus [15]): Non-Toxic
Oc1ncnc2[nH]ncc12 [ALLOPURINOL]	–	< 0.1	20.5	Activity (Mus musculus [7]): 4.14 mg/dL; Activity (Mus musculus [9]): 50.9 U/g protein
O=C(/C=C/c1ccccc1)c1ccc(O)cc1 [4'-HYDROXYCHALCONE]	–	< 0.1	12.5	inhibition (INH) [4]: Not Active
O=C(/C=C/c1ccc(O)cc1)c1ccc(O)cc1 [4,4'-DIHYDROXYCHALCONE]	117	0.43	35.9	–
O=C(/C=C/c1cccc(O)c1)c1ccc(O)cc1O	108	0.45	38.6	–
O=C(/C=C/c1ccccc1)c1cccc(O)c1	165	< 0.1	11.7	–
O=C(/C=C/c1ccc(O)cc1)c1ccccc1 [4-HYDROXYCHALCONE]	159	< 0.1	25.7	–
Oc1ccc(/C=C/c2cc(O)cc(O)c2)cc1 [RESVERATROL]	–	0.65	–	IC50 [5]: 95.1 µM
O=C(/C=C/c1ccc(O)cc1)c1ccc(O)cc1O [ISOLIQUIRITIGENIN]	47.3	0.51	–	IC50 [5]: 287 µM; Activity (Mus musculus [7]): 5.14 mg/dL; Activity (Mus musculus [8]): 4.45 mg/dL; Activity (Mus musculus [9]): 70.5 U/g protein; Activity (Mus musculus [10]): 62 U/g protein; Activity (Mus musculus [12]): Non-Toxic; Activity (Mus musculus [13]): Non-Toxic; Activity (Mus musculus [14]): Non-Toxic; Activity (Mus musculus [15]): Non-Toxic
O=C(/C=C/c1ccccc1)c1ccccc1 [CHALCONE]	–	< 0.1	18.4	inhibition (INH) [4]: Not Active
